From PubChem
LEDGF integ inh: blockers of LEDGF/p75-dependent integrase strand transfer – biochemical, TR-FRET, high throughput, primary screen; HIV-1 integrase (with human LEDGF/p75); TR-FRET IN-LEDGF/p75 DNA integration, Eu/Cy5; inhibition, % at 3.7 µM; actives 0.64% (n = 370,000); AID 743269, 2014;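 active = inhibition above the screen-wide mean plus 3 SD, cut at about 13% in these data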;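 also: signal is the Cy5 over europium emission ratio at 671 and 618 nm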
TDP2 absorb: human TDP2 enzyme inhibitors, primary screen, biochemical, epi absorbance, recombinant enzyme | Tyrosyl-DNA phosphodiesterase 2 (Homo sapiens), O95551 | T5PNP hydrolysis, p-nitrophenol absorbance 415 nm | inhibition, % at 12.8 µM | actives 0.34% (n = 370,000);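 active = inhibition above the mean of all tested compounds plus 3 SD, set per campaign, cut at about 25% in these data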
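Material: recombinant human TDP2; quantity: TDP2 enzyme at 120 nM final; medium: Tris-HCl pH 7.5 with MgCl2; compound: single concentration, 12.8 µM nominal, with 1% DMSO; incubation: 2 h enzyme incubation at 37 °C; signal: epi absorbance; measure: percent inhibition; benchmarks: high control without enzyme, low control DMSO plus TDP2; repeats: singlicate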
MBD2 DNA inh: inhibitors of MBD2 binding to methylated DNA, primary screen, biochemical, TR-FRET, DNA-binding domain, human; Methyl-CpG-binding domain protein 2 (Homo sapiens), Q9UBB5; MBD2 binding to methylated oligonucleotide; inhibition, % at 4.4 µM; actives 0.31% (n = 370,000); in the data active = inhibition above about 13%
NSD2 HMT inh: NSD2 histone methyltransferase inhibitors, primary screen, biochemical, AlphaScreen, single concentration, set 2 | Histone-lysine N-methyltransferase NSD2 (Homo sapiens), O96028 | NSD2 peptide methylation, 120 min | inhibition, % at 12.5 µM | actives 0.54% (n = 310,000) | AID 743445, 2014; in the data active = inhibition above about 50%
CASP6 VEID inh: human caspase-6 inhibitors, primary screen, biochemical, VEID-R110 fluorescence, single point, set 2. purified caspase-6, Z-VEID-R110 cleavage fluorescence. inhibition, % at 12.5 µM. P55212. actives 0.53% (n = 350,000);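 active = mean inhibition across replicates at least about 35%, with every replicate also reaching that limit, limit read from the data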
UHRF1 MBD2 ctr: UHRF1 methylated DNA binding inhibitors, primary screen, counter-screen for MBD2 inhibitor project, biochemical, TR-FRET, human UHRF1, single concentration; E3 ubiquitin-protein ligase UHRF1 (Homo sapiens), Q96T88; UHRF1 binding to methylated oligo; inhibition, % at 4.4 µM; actives 0.75% (n = 370,000); AID 687016, 2013; in the data active = inhibition above about 21%;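 also: UHRF1 SRA domain binding a hemimethylated CpG hairpin DNA probe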
A number is an active result; . = inactive; / = no result given; ! = not active in a repeat. Sampled rows, rich in hits. Any-hit rate of the full collection: about 1.8%.

SMILES	LEDGF integ inh	TDP2 absorb	MBD2 DNA inh	NSD2 HMT inh	CASP6 VEID inh	UHRF1 MBD2 ctr
O=C(CSc1nnnn1C1CCCCC1)Nc1ccc(F)cc1	.	.	.	.	.	.
COc1ccc(CCNC(=O)COC(=O)c2ccc([N+](=O)[O-])o2)cc1	.	.	.	.	59	.
COc1ccc(C(C)(NC(C)=O)c2nc(-c3cccnc3)cs2)cc1 (stereo not drawn)	.	.	.	.	.	.
O=C(Nc1ccccc1)c1ccccc1NC(=O)c1ccccc1C(=O)O	.	.	.	.	.	28
Cc1cccn2c(/C=N/OCc3cccc(F)c3)c(-c3ccc(Cl)cc3)nc12	.	.	.	.	/	23
CCOc1ccccc1N1CCN(C(=O)[C@@H]2CCCN2C2=NS(=O)(=O)c3ccccc32)CC1	.	.	.	.	.	40.4
C[C@H]1CN([C@@H](C)CO)C(=O)CCCn2cc(nn2)CO[C@@H]1CN(C)C(=O)CCC(F)(F)F	.	.	.	/	44.5!	.
CCC(=O)N[C@H]1CC[C@H](CCn2cc(C3CC3)nn2)O[C@@H]1CO	/	/	/	/	.	/
CN(C)CC(=O)N[C@@H]1CC[C@@H](CCn2cc(C3CC3)nn2)O[C@@H]1CO	/	/	/	/	.	/
CN(c1ncc(C(F)(F)F)cc1Cl)N1C(=O)c2cccc([N+](=O)[O-])c2C1=O	.	.	.	.	.	22.7
CO/N=C\C(=N\Nc1ccc(OC)cc1)C(=O)c1ccccc1	.	.	.	.	/	38
COc1cccc(-n2c(-c3ccccc3)c[nH]c2=S)c1	.	.	.	.	.	.
O=C(O)C1CC(c2ccc(F)cc2)=NO1 (stereo not drawn)	.	.	.	.	/	27
Cc1ccc(N/C=C(\[N+](=O)[O-])S(=O)(=O)c2ccccc2)cc1	.	.	.	.	.	.
C/C(=N\NC(=O)c1ccccc1C)c1ccc(NC(=O)c2cccs2)cc1	.	.	.	.	/	39
CCOc1ccc(-c2cc(CCCC(=O)NCc3ccc(C)cc3)no2)cc1	.	.	.	/	.	29
O=C(CN1C(=O)CSc2ccc(S(=O)(=O)N3CCCCC3)cc21)NCc1cccnc1	.	.	.	.	.	.
O=C(NCCCO)c1cc([N+](=O)[O-])cc2c1C=Cc1ccccc1O2	.	.	.	.	89	.
Cc1cccc(N=[N+]([O-])c2cccc(C)n2)n1	.	.	.	/	.	41.8
O=C(c1sc2cccc(F)c2c1Cl)N1CCN(c2ncccn2)CC1	.	.	.	.	/	26
Cc1ccc(S(=O)(=O)Nc2cncnc2NS(=O)(=O)c2ccc(C)cc2)cc1	.	.	.	.	.	42
COc1ccc2c3c([nH]c2c1)[C@@H](CO)N(C(=O)NC(C)C)CC31CCN(Cc2ccc(F)cc2)CC1	/	/	/	/	.	/
CC(OC(=O)Cn1[nH]c(=O)c2ccccc2c1=O)C(=O)Nc1ccc(F)cc1Cl (stereo not drawn)	.	.	.	.	.	50
O=C(Nc1nc2ccccc2s1)c1cccs1	/	/	/	.	/	/
COc1cccc(CNC(=O)CSc2nnc3c(n2)[nH]c2ccc(OC)cc23)c1	.	.	.	/	.	.
SMILES	LEDGF integ inh	TDP2 absorb	MBD2 DNA inh	NSD2 HMT inh	CASP6 VEID inh	UHRF1 MBD2 ctr
S=C(c1ccccc1)N1CCN(c2ccccc2)CC1	.	.	.	.	.	.
COc1ccccc1N(CC(O)Cn1c2ccccc2c2ccccc21)S(=O)(=O)c1ccccc1 (stereo not drawn)	.	.	.	/	.	21
CCOc1ccccc1N(CC(=O)N(C)Cc1ccccc1)S(=O)(=O)c1ccccc1	.	.	.	.	.	22.6
O=C1Nc2ccc(C(=O)O)c(O)c2C1=O	.	.	.	.	39.5	.
CCCCNc1nc(Cl)nc(Nc2ccc(C)cc2)n1	.	.	.	.	.	21.3
COc1ccc(NC(=O)Nc2ccc3c(c2)C(=O)N([C@@H](C)CO)C[C@@H](C)[C@H](CN(C)C(=O)NC2CCCCC2)O3)cc1	/	/	/	/	.	/
CCCc1[nH]nc2c1C(c1ccc(OCCN3CCOCC3)c(OCC)c1)C(C#N)=C(N)O2 (stereo not drawn)	.	.	.	.	/	.
COc1ccc(-c2cc3c(=O)n(CC(=O)NCCCN4CCC(Cc5ccccc5)CC4)ncn3n2)cc1	.	.	.	.	.	.
O=C(O)c1cccc(NC(=O)c2cn(-c3ccccc3)nc2-c2ccc([N+](=O)[O-])cc2)c1	.	.	.	.	.	.
Cc1ccc(Cc2c(C(C)(C)C)nc3ccc(Br)cn23)cc1	.	.	.	/	.	23
Cc1ccc2nc(N3C(=O)C(O)=C(C(=O)c4ccc(C)o4)C3c3ccco3)sc2c1 (stereo not drawn)	.	.	.	.	48	.
COc1ccccc1CNC(=O)COC(=O)c1cc(-c2ccco2)nc2ccccc12	.	.	20	/	/	31
O=C(NCc1ccc2c(c1)OCO2)c1ccc(CS(=O)(=O)c2cccc(C(F)(F)F)c2)o1	.	.	.	.	/	.
C/C(=N\NC(=O)CN1CCCCC1)c1cccc([N+](=O)[O-])c1	.	.	.	.	.	25
CO[C@H]1CN(C)C(=O)c2ccc(NS(C)(=O)=O)cc2OC[C@@H](C)N(C)C[C@@H]1C	/	/	/	/	.	/
CCOC(=O)c1sc2nc3c(SCC(=O)O)cc(C(=O)c4ccccc4O)cn3c(=O)c2c1C	.	.	.	.	.	.
O=C(C1CCCC1)N1CC[C@@H]2[C@H]1c1cc(C3=CCCCC3)ccc1N[C@@H]2CO	/	/	/	/	.	/
CCOC(=O)N1CCN(C(=O)CN(C)S(=O)(=O)c2ccc3c(c2)c(=O)n(C)c(=O)n3C)CC1	.	.	.	.	42.0	.
COc1ccc2c3c(n(C)c2c1)[C@@H](CO)N(C(=O)C1CCOCC1)CC31CCN(C(=O)C2CC2)CC1	/	/	/	/	.	/
